# Experimental data reported in ChEMBL document CHEMBL1150250, “New R/S-3,4-dihydro-2,2-dimethyl-6-halo-4-(phenylaminothiocarbonylamino)-2H-1-benzopyrans structurally related to (+/-)-cromakalim as tissue-selective pancreatic beta-cell K(ATP) channel openers” (Bioorg Med Chem, 2008).
# Calls of active or inactive are those of the source. No cut-off for these calls is given here.
# Assays:
# Aorta [1] = assay: Myorelaxant activity in potassium depolarized Wistar rat aorta rings assessed as relaxation of KCl-induced contraction; format: functional, tissue-based
# Summary of the method: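 Thoracic aorta rings (3–4 mm) from adult fed Wistar rats were equilibrated for 60 min, then contracted with 30 mM KCl. Drug was added cumulatively up to maximal relaxation or 300 µM, and isometric tension was recorded. Relaxation was expressed as % of the KCl contraction. EC50 (50% inhibition of the KCl plateau) was derived from dose–response curves. Values are mean ± SEM (n).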
# [2] = Inhibition of glucose-induced insulin secretion in Wistar rat pancreatic beta islets assessed as residual insulin secretion at 10 uM relative to control; format: functional
# [3] = Inhibition of glucose-induced insulin secretion in Wistar rat pancreatic beta islets assessed as residual insulin secretion at 1 uM relative to control; format: functional
# Aorta [4] = assay: Ratio of IC50 for glucose-induced insulin secretion in Wistar rat pancreatic beta islets to EC50 for myorelaxant activity in Wistar rat aorta rings; format: functional
# Summary of the method: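 Selectivity ratio: the estimated IC50 for inhibition of 16.7 mM glucose-induced insulin release from incubated islets, divided by the EC50 for relaxing 30 mM KCl-contracted rat aortic rings.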
# [5] = Inhibition of glucose-induced insulin secretion in Wistar rat pancreatic beta islets assessed as residual insulin secretion relative to control; format: functional
# Summary of the method: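 Groups of 10 islets from adult fed Wistar rats were preincubated for 30 min at 37 °C in bicarbonate salt medium with 2.8 mM glucose and 0.5% albumin, gassed with O2/CO2. They were then incubated for 90 min in the same medium with 16.7 mM glucose plus drug. Insulin was measured by radioimmunoassay and expressed as % of drug-free 16.7 mM glucose control. Values are mean ± SEM (n).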
# [6] = Activation of KATP channel assessed as reduction of KCl-induced rise in calcium concentration in Wistar rat pancreatic beta islets at 10 uM by calcium fluorimetry
# Summary of the method: (§1)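 Dispersed rat islet cells were cultured for 72 h on coverslips, then loaded with fura-2 AM (2 µmol/L) for 1 h. Cells were perifused in bicarbonate salt medium with 2.8 mM glucose, gassed with O2/CO2. The rise in [Ca2+]i was evoked by 20 mM glucose or by 50 mM KCl, with NaCl lowered to keep osmolarity constant. Drug was 10 µM. Dual-excitation (340/380 nm, emission 510 nm) ratio F340/F380 was recorded in single cells, on different cell populations.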
# [7] = Activation of KATP channel assessed as increase in rate of [45Ca] fractional outflow in perfused Wistar rat pancreatic beta islets at 10 uM in absence of extracellular calcium
# Summary of the method: (§2)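 Islets from adult fed Wistar rats, in groups of 100, were loaded for 60 min at 37 °C in medium with 16.7 mM glucose plus either 86Rb (0.15–0.25 mmol/L) or 45Ca (0.02–0.04 mmol/L). They were washed three times and then perifused at 1.0 mL/min. Effluent was collected each minute from min 31 to 90. Outflow was expressed as fractional outflow rate (% of instantaneous islet content per min). Insulin in the effluent was measured by radioimmunoassay against a rat insulin standard.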
# [8] = Activation of KATP channel assessed as increase in rate of [86Rb] fractional outflow in perfused Wistar rat pancreatic beta islets in presence of glibenclamide at 10 uM; summary of the method: as §2
# [9] = Activation of KATP channel assessed as reduction of glucose-induced rise in cytosolic calcium concentration in Wistar rat pancreatic beta islets at 10 uM by calcium fluorimetry; summary of the method: as §1
# [10] = Activation of KATP channel assessed as increase in rate of [45Ca] fractional outflow in perfused Wistar rat pancreatic beta islets at 10 uM; summary of the method: as §2
# [11] = Activation of KATP channel assessed as insulin release in perfused Wistar rat pancreatic beta islets at 10 uM; summary of the method: as §2
# [12] = Activation of KATP channel assessed as increase in rate of [86Rb] fractional outflow in perfused Wistar rat pancreatic beta islets at 10 uM; summary of the method: as §2
EC50 (Aorta [1]) [µM],Compound,Activity [2] [%],also measured
7.3,Cc1cccc(NC(=S)NC2CC(C)(C)Oc3ccc(F)cc32)c1 (centres undefined),53.1,–
> 10,COc1cccc(NC(=S)NC2CC(C)(C)Oc3ccc(Br)cc32)c1 (centres undefined),36.6,–
11.1,CC1(C)CC(NC(=S)Nc2ccccc2)c2cc(Cl)ccc2O1 (centres undefined),46.6,–
> 30,Cc1ccc(NC(=S)NC2CC(C)(C)Oc3ccc(Br)cc32)cc1 (centres undefined),52.2,–
> 30,Cc1ccc(NC(=S)NC2CC(C)(C)Oc3ccc(Cl)cc32)cc1 (centres undefined),32.8,–
> 30,Cc1ccccc1NC(=S)NC1CC(C)(C)Oc2ccc(Br)cc21 (centres undefined),57,–
11.1,Cc1ccccc1NC(=S)NC1CC(C)(C)Oc2ccc(F)cc21 (centres undefined),69.8,–
> 30,Cc1cccc(NC(=S)NC2CC(C)(C)Oc3ccc(Br)cc32)c1 (centres undefined),37.2,–
3.2,CC1(C)CC(NC(=S)Nc2ccccc2Cl)c2cc(Cl)ccc2O1 (centres undefined),68.2,–
51.5,CC1(C)CC(NC(=S)Nc2ccccc2)c2cc(Br)ccc2O1 (centres undefined),32.8,–
2.9,COc1cccc(NC(=S)NC2CC(C)(C)Oc3ccc(Cl)cc32)c1 (centres undefined),34.3,–
36.3,CC(C)NC1=NS(=O)(=O)c2cc(Cl)ccc2N1,4.9,Activity [3]: 36.2%; Ratio IC50/EC50 (Aorta [4]): 0.02; IC50 [5]: 0.73 µM
> 10,COc1ccccc1NC(=S)NC1CC(C)(C)Oc2ccc(Br)cc21 (centres undefined),65.1,–
7.6,CC1(C)CC(NC(=S)Nc2ccccc2)c2cc(F)ccc2O1 (centres undefined),63.2,–
> 30,Cc1ccccc1NC(=S)NC1CC(C)(C)Oc2ccc(Cl)cc21 (centres undefined),69,–
12.7,COc1ccc(NC(=S)NC2CC(C)(C)Oc3ccc(Cl)cc32)cc1 (centres undefined),50.4,–
24.4,CC1(C)CC(NC(=S)Nc2ccccc2Cl)c2cc(F)ccc2O1 (centres undefined),81.3,–

EC50 (Aorta [1]) [µM],Compound,Activity [2] [%],also measured
6.5,CC1(C)CC(NC(=S)Nc2ccccc2Cl)c2cc(Br)ccc2O1 (centres undefined),57.5,–
> 10,COc1ccccc1NC(=S)NC1CC(C)(C)Oc2ccc(F)cc21 (centres undefined),82.9,–
> 10,CC1(C)CC(NC(=S)Nc2cccc(Cl)c2)c2cc(Cl)ccc2O1 (centres undefined),16.2,Activity [3]: 89.5%; Ratio IC50/EC50 (Aorta [4]): <0.31; IC50 [5]: 3.12 µM
0.13,CC1(C)Oc2ccc(C#N)cc2C(N2CCCC2=O)C1O (racemic) [CROMAKALIM],94.4,Activity [3]: 95.3%; Ratio IC50/EC50 (Aorta [4]): >770; IC50 [5]: > 100 µM
137,Cc1cccc(NC(=S)NC2CC(C)(C)Oc3ccc(Cl)cc32)c1 (centres undefined),43,–
> 10,CC1(C)CC(NC(=S)Nc2ccc(Cl)cc2)c2cc(Cl)ccc2O1 (centres undefined),8.9,Activity [3]: 87.9%; Ratio IC50/EC50 (Aorta [4]): <0.27; IC50 [5]: 2.75 µM
–,CC1=Nc2ccc(Cl)cc2S(=O)(=O)N1 [DIAZOXIDE],73.9,Activity [3]: 87.5%; Ratio IC50/EC50 (Aorta [4]): 1.01
> 10,CC1(C)CC(NC(=S)Nc2ccc(Cl)cc2)c2cc(F)ccc2O1 (centres undefined),10.5,Activity [6]: inactive; Activity [7]: inactive; Activity [8]: inactive; Activity [9]: Active; Activity [3]: 77.5%; Activity [10]: Active; Ratio IC50/EC50 (Aorta [4]): <0.23; Activity [11]: Active; Activity [12]: Active; IC50 [5]: 2.3 µM
> 10,CC1(C)CC(NC(=S)Nc2cccc(Cl)c2)c2cc(F)ccc2O1 (centres undefined),18,Activity [3]: 90.2%; Ratio IC50/EC50 (Aorta [4]): <0.32; IC50 [5]: 3.25 µM
> 10,CC1(C)CC(NC(=S)Nc2cccc(Cl)c2)c2cc(Br)ccc2O1 (centres undefined),23,Activity [3]: 74.6%; Ratio IC50/EC50 (Aorta [4]): <0.25; IC50 [5]: 2.59 µM
> 10,COc1ccc(NC(=S)NC2CC(C)(C)Oc3ccc(Br)cc32)cc1 (centres undefined),53.1,–
5.5,COc1ccccc1NC(=S)NC1CC(C)(C)Oc2ccc(Cl)cc21 (centres undefined),76.8,–
0.35,CC(N/C(=N\C#N)Nc1ccncc1)C(C)(C)C (racemic) [PINACIDIL ANHYDROUS],–,IC50 [5]: > 100 µM
6.2,COc1cccc(NC(=S)NC2CC(C)(C)Oc3ccc(F)cc32)c1 (centres undefined),52,–
21.6,COc1ccc(NC(=S)NC2CC(C)(C)Oc3ccc(F)cc32)cc1 (centres undefined),73.8,–
> 10,CC1(C)CC(NC(=S)Nc2ccc(Cl)cc2)c2cc(Br)ccc2O1 (centres undefined),12.2,Activity [6]: inactive; Activity [8]: inactive; Activity [9]: Active; Activity [3]: 75.7%; Ratio IC50/EC50 (Aorta [4]): <0.22; Activity [12]: Active; IC50 [5]: 2.26 µM
> 30,Cc1ccc(NC(=S)NC2CC(C)(C)Oc3ccc(F)cc32)cc1 (centres undefined),60.2,–
